The list is not random: actives were taken first. Their share in the collection is about 3.3%.
HTR2A ag: agonists of mouse serotonin 5-HT2A receptor (HTR2A) | P35363 | CHO-K1 mHTR2A beta-arrestin complementation, luminescence; percent of 30 µM serotonin response | activation, % at 7.6 µM | 360,000 compounds, 0.66% hits;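 active means activation above a run cutoff, the mean activation of all tested compounds plus 3 SD, cut at about 14% in these data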;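 further: 0% = plate median of compound wells and 100% = 30 µM serotonin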
CendR NRP1 mod: alters CendR peptide binding to human NRP-1; O14786; FAM-RPARPAR peptide binding to NRP-1, fluorescence polarization; inhibition, % at 25 µM; 360,000 compounds, 0.85% hits;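 active means inhibition or corrected inhibition above about 18%, plus a signal ratio from 0.5 to 1.5, limit read from the data, passing the limit was not always enough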
PfM18AAP inh: blocks P. falciparum M18 aspartyl aminopeptidase; inhibition, % at 7.35 µM; recombinant PfM18AAP, H-Glu-NHMec fluorogenic cleavage; 290,000 compounds, 1.2% hits;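 active means inhibition above the campaign mean inhibition over all tested compounds plus 3 SD, cut at about 28% in these data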;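 further: 0% = plate median of test compound wells and 100% = 2 mM ZnCl2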
HGIII-sPLA2 inh: Inhibits HGIII-sPLA2 liposome hydrolysis, primary screen; AID 743126; 370,000 compounds, 0.56% hits; Q9NZ20; QFRET BODIPY PC-A2 liposome hydrolysis, fluorescence; inhibition, % at 12.2 µM;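 active means inhibition above mean plus 3 SD of compounds lying within the high and low control bounds, cut at about 19% in these data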;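 further: 0% = median of test compound wells and 100% = no enzyme DMSO wells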
Arr AP2 block: blocks beta-arrestin peptide binding to AP2 adaptin | FITC-arrestin peptide / GST-AP2 beads, flow cytometry; AP2 beta2 appendage carries R879A mutation | 340,000 compounds, 0.31% hits | inhibition, % at 10 µM;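 active means inhibition above a set limit, near 3 SD of compounds lacking own fluorescence, cut at about 54% in these data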;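 further: plate controls were DMSO wells for no effect and 5 µM unlabelled arrestin peptide for full effect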
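System: GST-AP2 R879A glutathione beads | Also added: FITC-arrestin peptide, 50 nM | Times: 12 min plus 1 h, RT | Signal: Bead flow cytometry, FITC channel | Buffer or medium: PBS with 0.05% Tween 20 and 0.1% BSA | Read-out basis: Percent drop in bead-associated FITC signal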
Lipid droplet: hepatic lipid droplet formation modulation; AML12 mouse hepatocytes, oleate lipid droplets, BODIPY imaging; inhibition, % at 6.5 µM; 240,000 compounds, 0.4% hits;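 active means lipid droplet intensity inhibited by at least 50%, with more than 500 cells counted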
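Test system: AML12 hepatocytes (mouse); reagent: oleate loading, 100 µM; dosing: one dose, 6.5 µM compound; incubation: overnight exposure; signal: fluorescence imaging, 20x objective, two fields per well; read-out basis: % inhibition of corrected integrated BODIPY droplet signal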
OPRM1 ag: counter-screen for mouse HTR2A agonists: human mu opioid receptor agonists. U2OS OPRM1 beta-arrestin PathHunter, luminescence; DMSO 0%, DAMGO 9.3 µM 100%. 2,300 compounds, 5.3% hits. activation, % at 9.3 µM. AID 624380. shares compounds with HTR2A ag;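 active means mean activation above the mean of DMSO-only wells plus 3 SD, cut at about 0.5% in these data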
Target sequence (P35372 whole entry, looked up): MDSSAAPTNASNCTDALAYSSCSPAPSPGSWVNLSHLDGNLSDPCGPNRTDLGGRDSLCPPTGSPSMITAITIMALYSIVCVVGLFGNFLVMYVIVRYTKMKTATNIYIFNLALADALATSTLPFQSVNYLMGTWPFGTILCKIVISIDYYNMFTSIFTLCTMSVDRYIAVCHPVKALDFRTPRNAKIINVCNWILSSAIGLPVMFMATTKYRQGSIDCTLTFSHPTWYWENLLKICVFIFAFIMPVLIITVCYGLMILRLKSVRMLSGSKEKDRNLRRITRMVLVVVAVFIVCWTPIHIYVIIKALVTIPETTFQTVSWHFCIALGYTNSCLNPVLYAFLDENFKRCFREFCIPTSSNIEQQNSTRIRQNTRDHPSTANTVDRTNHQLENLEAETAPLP
m5-HT2A ag conf: confirmation of mouse HTR2A serotonin receptor agonists; CHO-K1 PathHunter beta-arrestin recruitment, luminescence; DMSO 0%, 30 µM serotonin 100%; 2,300 compounds, 19% hits; activation, % at 7.6 µM; shares compounds with HTR2A ag;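 active means mean activation across triplicates above the hit threshold derived in the original primary screen, cut at about 15% in these data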
The depositor's hits bear a star; · = not tested or not shown.

SMILES	HTR2A ag	CendR NRP1 mod	PfM18AAP inh	HGIII-sPLA2 inh	Arr AP2 block	Lipid droplet	OPRM1 ag	m5-HT2A ag conf
Cc1cc(C(=O)CSc2nnc(-c3ccc(F)cc3)o2)c(C)n1CC1COc2ccccc2O1 (configuration not stated)	16.2*	-12.3	2.1	-4.5	-10.6	·	-0.5	0.1
CCS(=O)(=O)Nc1ccc(-c2nc3cccnc3s2)cc1	26.9*	-14.3	9.9	-8.1	5.0	13.1	-0.4	-3.3
Cc1cc(C)cc(CC(=O)N2CCC2(C)C(=O)NS(=O)(=O)c2ccc(C#N)cc2)c1 (configuration not stated)	15.7*	5.4	·	-5.9	·	·	-0.7	-2.6
COC(=O)[C@@H]1C[C@@]2(O)[C@H](O)[C@H](O)[C@H](O)C[C@H]2N1CC(c1ccccc1)c1ccccc1	20.1*	-4.9	·	5.9	34.2	7.4	-0.6	-0.5
CC(=O)N1N=C(c2c(-c3ccccc3)c3cc(Br)ccc3[nH]c2=O)CC1c1ccco1 (configuration not stated)	24.5*	23.6*	1.8	-19.6	-15.3	-13.6	0.5	29.5*
CCC(C(=O)NCc1ccco1)N(C(=O)CNS(=O)(=O)c1ccccc1)c1ccccc1C (configuration not stated)	-0.1	-28.4	1.4	-4.3	17.1	-6.2	·	·
Cc1nc(N2CCCC2)c2nnn(Cc3ccccc3Cl)c2n1	17.8*	-5.9	5.6	2.9	1.2	·	-0.6	-1.6
Cc1cc(NC(=O)COc2cccc([N+](=O)[O-])c2)no1	17.7*	1.4	-2.7	4.8	45.9	-11.5	-0.4	-1.2
c1nc(N2CCN(Cc3ccc4c(c3)OCO4)CC2)c2[nH]cnc2n1	20.4*	11.2	8.6	1.1	-0.5	3.0	-0.2	74.8*
OCCN1CCN(c2ncnc3sc4c(c23)CCCC4)CC1	-1.9	-0.7	5.3	1.3	18.2	-4.1	·	·
O=C(CNC(=O)c1ccccc1F)OCCCOC(=O)CNC(=O)c1ccccc1F	15.2*	1.7	·	9.5	16.4	·	-0.2	1.6
COc1cc(/C=C/C(=O)c2ccc3c(c2)OCCO3)cc(Br)c1OCC(=O)N(C)C	18.5*	-16.3	0.9	-0.5	6.0	-20.5	-0.8	-5.8
C[C@H](CO)N1C[C@H](C)[C@@H](CN(C)Cc2ccc(C(=O)O)cc2)OCCCC[C@H](C)Oc2ccc(NC(=O)CCC(F)(F)F)cc2C1=O	·	·	·	-9.7	·	·	·	·
CCOc1ccc(/C=N/n2c(-c3n[nH]c4c3CCC4)n[nH]c2=S)cc1	·	·	·	11.8	·	·	·	·
O=C(CC1(O)C(=O)Nc2ccccc21)c1ccccc1O (configuration not stated)	20.7*	6.2	-0.3	-4.8	3.6	·	-1.3	-3.0
CCOc1ncccc1C(=O)Nc1cc(S(=O)(=O)N2CCCCC2)ccc1Cl	5.0	11.5	·	3.5	-5.1	·	·	·
Cc1nn(-c2cc(C(F)(F)F)ccn2)c(=O)o1	8.6	-2.7	-0.2	4.5	3.0	4.6	·	·
CCc1sc(C(=O)Nc2ccc3c(c2)OCCO3)cc1Br	-4.6	-2.9	7.4	-1.2	12.7	-32.9	·	·
O=C1CC(=O)C(n2cncn2)C(c2cccc(Cl)c2)C1 (configuration not stated)	-0.6	3.1	13.3	-17.9	-1.8	·	·	·
CC(C)(C)c1ccc(S(=O)(=O)NC(=O)C2(C)CCN2C(=O)C2(c3ccccc3)CC2)cc1 (configuration not stated)	17.5*	-11.6	·	-17.1	·	·	-0.6	-1.9
C=C(C)CN1CCN(S(=O)(=O)c2ccc(C)c(N(C)S(=O)(=O)c3ccc(C)cc3)c2C)CC1	22.0*	-5.7	2.3	-3.5	3.0	-44.9	-0.4	-3.0
O=C(CN(C(=O)c1csnn1)c1ccc(Cl)cc1)NCc1ccc2c(c1)OCO2	0.9	0.7	10.5	-2.3	-0.3	-3.7	·	·
COc1ccc(-n2c(SCC(=O)NCC3CCCO3)nc3c(c2=O)SCC3)cc1 (configuration not stated)	15.4*	7.6	-2.3	1.8	-0.3	-1.2	-0.8	-4.7

High-throughput results (PubChem)
